Each molecule was assayed against T1, Mycothiol S-conjugate amidase (Mycobacterium tuberculosis) (UniProt P9WJN1) (assay: Inhibition of Mycobacterium tuberculosis MCA at 50 uM).
T1 sequence (whole entry): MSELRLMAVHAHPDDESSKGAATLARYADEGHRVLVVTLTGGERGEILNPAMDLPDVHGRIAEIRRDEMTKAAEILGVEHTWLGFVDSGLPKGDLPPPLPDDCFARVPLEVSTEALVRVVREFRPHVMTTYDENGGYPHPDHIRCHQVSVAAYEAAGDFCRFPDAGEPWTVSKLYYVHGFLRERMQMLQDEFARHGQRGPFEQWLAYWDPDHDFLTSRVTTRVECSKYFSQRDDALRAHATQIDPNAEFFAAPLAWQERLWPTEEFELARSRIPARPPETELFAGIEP
Method in brief: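 Recombinant MCA was assayed by fluorescence-detected HPLC, with mycothiol bimane (MSmB) or its cyclohexyl thioglycoside analog as substrate. Inhibitors were screened at 100 and 50 μM, and the reported values are at a final 50 μM. Each value is the mean of two experiments. Below 10% inhibition was scored as no inhibition.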

Going from `O=C(N[C@H]1[C@@H](O[C@@H]2C[C@](O)(CO)C[C@@H](O)[C@H]2O)O[C@H](CO)[C@@H](O)[C@@H]1O)c1ccc2ccccc2c1` to `O=C(N[C@H]1[C@@H](O[C@@H]2C[C@](O)(CO)C[C@@H](O)[C@H]2O)O[C@H](CO)[C@@H](O)[C@@H]1O)c1ccc2ccsc2c1`, the inhibition falls from 13% to under 10%.

Compared with `CN(C)c1ccc(C(=O)N[C@H]2[C@@H](O[C@@H]3C[C@](O)(CO)C[C@@H](O)[C@H]3O)O[C@H](CO)[C@@H](O)[C@@H]2O)cc1`, `O=C(N[C@H]1[C@@H](O[C@@H]2C[C@](O)(CO)C[C@@H](O)[C@H]2O)O[C@H](CO)[C@@H](O)[C@@H]1O)c1ccc([N+](=O)[O-])cc1` is lower in inhibition: 44% for the first, 15% for the second.

Going from `O=C(N[C@H]1[C@@H](O[C@@H]2C[C@](O)(CO)C[C@@H](O)[C@H]2O)O[C@H](CO)[C@@H](O)[C@@H]1O)c1cccs1` to `O=C(N[C@H]1[C@@H](O[C@@H]2C[C@](O)(CO)C[C@@H](O)[C@H]2O)O[C@H](CO)[C@@H](O)[C@@H]1O)c1ccco1`, the inhibition rises from 13% to 15%.

Compared with `O=C(N[C@H]1[C@@H](O[C@@H]2C[C@](O)(CO)C[C@@H](O)[C@H]2O)O[C@H](CO)[C@@H](O)[C@@H]1O)c1cccnc1Sc1ccc(Cl)cc1`, `O=C(N[C@H]1[C@@H](O[C@@H]2C[C@](O)(CO)C[C@@H](O)[C@H]2O)O[C@H](CO)[C@@H](O)[C@@H]1O)c1ccncc1` is higher in inhibition: 10% for the first, 46% for the second.

Going from `CCCSc1cc(C(=O)N[C@H]2[C@@H](O[C@@H]3C[C@](O)(CO)C[C@@H](O)[C@H]3O)O[C@H](CO)[C@@H](O)[C@@H]2O)ccn1` to `O=C(N[C@H]1[C@@H](O[C@@H]2C[C@](O)(CO)C[C@@H](O)[C@H]2O)O[C@H](CO)[C@@H](O)[C@@H]1O)c1ccc(C(F)(F)F)cc1`, the inhibition rises from 15% to 16%.

Going from `CC(C)S(=O)(=O)c1csc(C(=O)N[C@H]2[C@@H](O[C@@H]3C[C@](O)(CO)C[C@@H](O)[C@H]3O)O[C@H](CO)[C@@H](O)[C@@H]2O)c1Cl` to `O=C(N[C@H]1[C@@H](O[C@@H]2C[C@](O)(CO)C[C@@H](O)[C@H]2O)O[C@H](CO)[C@@H](O)[C@@H]1O)C1CC1`, the inhibition rises from 11% to 13%.

Going from `Cc1onc(-c2c(F)cccc2Cl)c1C(=O)N[C@H]1[C@@H](O[C@@H]2C[C@](O)(CO)C[C@@H](O)[C@H]2O)O[C@H](CO)[C@@H](O)[C@@H]1O` to `CCCc1c(C(=O)N[C@H]2[C@@H](O[C@@H]3C[C@](O)(CO)C[C@@H](O)[C@H]3O)O[C@H](CO)[C@@H](O)[C@@H]2O)cnn1-c1cc(Cl)cc(Cl)c1`, the inhibition rises from under 10% to 26%.
